Experimental data from ChEMBL document CHEMBL1123589, “Phenylpiperazine-based radiopharmaceuticals for brain imaging. 3. Synthesis and evaluation of radioiodinated 1-alkyl-4-phenylpiperazines” (J Med Chem, 1987).

Tests used:
Conditions in all cases: in vivo
Rattus norvegicus [1] = assay: The biodistribution of the [125I]-labeled compound in rats after intravenous injection was evaluated in muscle at 0.25 hrs; value ranges from 0.03-0.04 (ID.kg/g); format: ADME, organism-based, Muscle tissue
Outline: (§1)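 Male Sprague-Dawley rats (250–300 g) under ether anesthesia given iv 0.1 mL saline containing 10–15 μCi of NCA ¹²⁵I-labeled agent (chloramine-T iodination, HPLC-purified). Groups of 3 killed at 0.25, 1 and 4 h. Blood and tissues excised, weighed and γ-counted. Values are mean (range) of % injected dose × body mass (kg) per gram of tissue.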

Rattus norvegicus [2] = assay: The biodistribution of the [125I]-labeled compound in rats after intravenous injection was evaluated in liver at 0.25 hr; value ranges from 0.69-1.03 (ID.kg/g); format: ADME, organism-based
Outline: (§2)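 Male Sprague-Dawley rats (250–300 g), under ether anesthesia, given 10–15 μCi of the NCA ¹²⁵I-labeled agent iv in 0.1 mL saline. Groups of N = 3 were killed at 0.25, 1 or 4 h. Blood and tissues were removed, weighed and counted in a γ-well scintillation counter. Values are mean % ID·kg/g (range).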

Rattus norvegicus [3] = assay: The biodistribution of the [125I]-labeled compound in rats after intravenous injection was evaluated in heart at 0.25 hrs (ID.kg/g); format: ADME, organism-based
Outline: (§3)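 Male Sprague-Dawley rats (250–300 g) under ether anesthesia were given an iv injection of no-carrier-added 125I-labelled agent (10–15 μCi in 0.1 mL saline). The agent was iodinated with chloramine-T in acetate buffer and purified by C-18 HPLC. Groups of N = 3 were killed at 0.25, 1 and 4 h. Blood and tissues were weighed and γ-counted. Values are % ID·kg/g, mean (range).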

Rattus norvegicus [4] = assay: The biodistribution of the [125I]-labeled compound in rats after intravenous injection was evaluated in muscle at 4.00 hrs (ID.kg/g); format: ADME, organism-based, Muscle tissue; outline: as §1
Rattus norvegicus [5] = assay: The biodistribution of the [125I]-labeled compound in rats after intravenous injection was evaluated in brain at 0.25 hrs; value ranges from 0.23-0.25 (ID.kg/g); format: ADME, organism-based; outline: as §3
Rattus norvegicus [6] = assay: The biodistribution of the [125I]-labeled compound in rats after intravenous injection was evaluated in adrenal at 0.25 hrs; value ranges from 1.25-1.44 (ID.kg/g); format: ADME, organism-based; outline: as §3
Rattus norvegicus [7] = assay: The biodistribution of the [125I]-labeled compound in rats after intravenous injection was evaluated in kidney at 1.00 hrs; value ranges from 0.26-0.35 (ID.kg/g); format: ADME, organism-based; outline: as §2
Rattus norvegicus [8] = assay: The biodistribution of the [125I]-labeled compound in rats after intravenous injection was evaluated in kidney at 4.00 hrs; value ranges from 0.26-0.35 (ID.kg/g); format: ADME, organism-based; outline: as §2
Rattus norvegicus [9] = assay: The biodistribution of the [125I]-labeled compound in rats after intravenous injection was evaluated in thyroid at 1.00 hrs; value ranges from 2.56-3.24 (ID.kg/g); format: ADME, organism-based, Thyroid gland; outline: as §1
Rattus norvegicus [10] = assay: The biodistribution of the [125I]-labeled compound in rats after intravenous injection was evaluated in brain at 1.00 hrs; value ranges from 0.14-0.15 (ID.kg/g); format: ADME, organism-based; outline: as §3
Rattus norvegicus [11] = assay: The biodistribution of the [125I]-labeled compound in rats after intravenous injection was evaluated in lung at 4.00 hrs (ID.kg/g); format: ADME, organism-based; outline: as §2
Rattus norvegicus [12] = assay: The biodistribution of the [125I]-labeled compound in rats after intravenous injection was evaluated in fat at 4.00 hrs; value ranges from 0.07-0.09 (ID.kg/g); format: ADME, organism-based, Adipose tissue; outline: as §3
Rattus norvegicus [13] = assay: The biodistribution of the [125I]-labeled compound in rats after intravenous injection was evaluated in liver at 4.00 hrs; value ranges from 0.40-0.61 (ID.kg/g); format: ADME, organism-based; outline: as §2
Rattus norvegicus [14] = assay: The biodistribution of the [125I]-labeled compound in rats after intravenous injection was evaluated in brain at 4.00 hrs; value ranges from 0.04-0.05 (ID.kg/g); format: ADME, organism-based; outline: as §3
Rattus norvegicus [15] = assay: The biodistribution of the [125I]-labeled compound in rats after intravenous injection was evaluated in lung at 1.00 hrs; value ranges from 0.34-0.43 (ID.kg/g); format: ADME, organism-based; outline: as §2
Rattus norvegicus [16] = assay: The biodistribution of the [125I]-labeled compound in rats after intravenous injection was evaluated in thyroid at 4.00 hrs; value ranges from 14.14-15.81 (ID.kg/g); format: ADME, organism-based, Thyroid gland; outline: as §1
Rattus norvegicus [17] = assay: The biodistribution of the [125I]-labeled compound in rats after intravenous injection was evaluated in muscle at 1.00 hrs; value ranges from 0.03-0.04 (ID.kg/g); format: ADME, organism-based, Muscle tissue; outline: as §1
Rattus norvegicus [18] = assay: The biodistribution of the [125I]-labeled compound in rats after intravenous injection was evaluated in thyroid at 0.25 hrs; value ranges from 1.31-2.46( ID.kg/g); format: ADME, organism-based, Thyroid gland; outline: as §1
Rattus norvegicus [19] = assay: The biodistribution of the [125I]-labeled compound in rats after intravenous injection was evaluated in liver at 1.00 hrs; value ranges from 0.54-0.58 (ID.kg/g); format: ADME, organism-based; outline: as §2
Rattus norvegicus [20] = assay: The biodistribution of the [125I]-labeled compound in rats after intravenous injection was evaluated in lung at 0.25 hrs; value ranges from 0.52-0.58 (ID.kg/g); format: ADME, organism-based; outline: as §2
Rattus norvegicus [21] = assay: The biodistribution of the [125I]-labeled compound in rats after intravenous injection was evaluated in fat at 0.25 hr (ID. kg/g); format: ADME, organism-based, Adipose tissue; outline: as §3
Rattus norvegicus [22] = assay: The biodistribution of the [125I]-labeled compound in rats after intravenous injection was evaluated in fat at 1.00 hrs; value ranges from 0.07-0.09 (ID.kg/g); format: ADME, organism-based, Adipose tissue; outline: as §3
Rattus norvegicus [23] = assay: The biodistribution of the [125I]-labeled compound in rats after intravenous injection was evaluated in blood at 4.00 hrs; value ranges from […]-0.09 (ID.kg/g); format: ADME, organism-based; outline: as §3
Rattus norvegicus [24] = assay: The biodistribution of the [125I]-labeled compound in rats after intravenous injection was evaluated in heart at 1.00 hrs; value ranges from 0.08-0.09 (ID.kg/g); format: ADME, organism-based; outline: as §3
Rattus norvegicus [25] = assay: The biodistribution of the [125I]-labeled compound in rats after intravenous injection was evaluated in blood at 0.25 hrs (ID.kg/g); format: ADME, organism-based; outline: as §3
Rattus norvegicus [26] = assay: The biodistribution of the [125I]-labeled compound in rats after intravenous injection was evaluated in heart at 4.00 hrs; value ranges from 0.04-0.06 (ID.kg/g); format: ADME, organism-based; outline: as §2
Rattus norvegicus [27] = assay: The biodistribution of the [125I]-labeled compound in rats after intravenous injection was evaluated in blood at 1.00 hrs (ID.kg/g); format: ADME, organism-based; outline: as §3
Rattus norvegicus [28] = assay: The biodistribution of the [125I]-labeled compound in rats after intravenous injection was evaluated in adrenal at 4.00 hrs; value ranges from 0.20-0.32 (ID.kg/g); format: ADME, organism-based; outline: as §3
Rattus norvegicus [29] = assay: The biodistribution of the [125I]-labeled compound in rats after intravenous injection was evaluated in kidney at 0.25 hr; value ranges from 0.28-0.32 (ID.kg/g); format: ADME, organism-based; outline: as §2
Rattus norvegicus [30] = assay: The biodistribution of the [125I]-labeled compound in rats after intravenous injection was evaluated in adrenal at 1.00 hrs; value ranges from 0.84-1.04 (ID.kg/g); format: ADME, organism-based; outline: as §3

SMILES: CCN1CCN(c2ccc(I)cc2)CC1
- Biodistribution (Rattus norvegicus [1]): 0.04%
- Biodistribution (Rattus norvegicus [2]): 1.03%
- Biodistribution (Rattus norvegicus [3]): 0.1%
- Biodistribution (Rattus norvegicus [4]): 0.02 %ID·kg/g
- Biodistribution (Rattus norvegicus [5]): 0.25%
- Biodistribution (Rattus norvegicus [6]): 1.44%
- Biodistribution (Rattus norvegicus [7]): 0.35%
- Biodistribution (Rattus norvegicus [8]): 0.35%
- Biodistribution (Rattus norvegicus [9]): 3.24%
- Biodistribution (Rattus norvegicus [10]): 0.16%
- Biodistribution (Rattus norvegicus [11]): 0.17%
- Biodistribution (Rattus norvegicus [12]): 0.09%
- Biodistribution (Rattus norvegicus [13]): 0.61%
- Biodistribution (Rattus norvegicus [14]): 0.05%
- Biodistribution (Rattus norvegicus [15]): 0.43%
- Biodistribution (Rattus norvegicus [16]): 15.81%
- Biodistribution (Rattus norvegicus [17]): 0.04%
- Biodistribution (Rattus norvegicus [18]): 2.46%
- Biodistribution (Rattus norvegicus [19]): 0.58%
- Biodistribution (Rattus norvegicus [20]): 0.58%
- Biodistribution (Rattus norvegicus [21]): 0.09 % ID·kg/g
- Biodistribution (Rattus norvegicus [22]): 0.09%
- Biodistribution (Rattus norvegicus [23]): 0.09%
- Biodistribution (Rattus norvegicus [24]): 0.09%
- Biodistribution (Rattus norvegicus [25]): 0.04 % ID·kg/g
- Biodistribution (Rattus norvegicus [26]): 0.06%
- Biodistribution (Rattus norvegicus [27]): 0.07 % ID·kg/g
- Biodistribution (Rattus norvegicus [28]): 0.32%
- Biodistribution (Rattus norvegicus [29]): 0.38%
- Biodistribution (Rattus norvegicus [30]): 1.04%
